ChEMBL document CHEMBL4680373, “Evaluation of 5-(Trifluoromethyl)-1,2,4-oxadiazole-Based Class IIa HDAC Inhibitors for Huntington's Disease” (ACS Med Chem Lett, 2021)

How the values were obtained:
[1] = Toxicity in CBAxC57BL/6J mouse assessed as effect on retropulsion at 10 to 100 mg/kg, po bid for 14.5 days; type: organism-based; conditions: in vivo, 348 h, dose 10-100 mg/kg, time 14.5 day
Outline: (§1)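 R6/2 HD mice and wild-type littermates, male and female, were dosed orally b.i.d. at 10, 30 or 100 mg/kg or with vehicle for 14.5 days. Vehicle was 10% (w/v) hydroxypropyl-β-cyclodextrin in 50 mM citrate buffer. Body weight, body temperature, passive observations and active manipulation scores were recorded. Blood and brain were collected 2 h after the final dose.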

[2] = biological target: T1, Protein deacetylase HDAC6 (Homo sapiens, UniProt Q9UBN7); assay: Inhibition of HDAC6 (unknown origin) expressed in human HEK-Freestyle cells using Boc-Lys(Ac) as substrate by fluorogenic assay; type: cell-based
T1 sequence (Q9UBN7 whole entry): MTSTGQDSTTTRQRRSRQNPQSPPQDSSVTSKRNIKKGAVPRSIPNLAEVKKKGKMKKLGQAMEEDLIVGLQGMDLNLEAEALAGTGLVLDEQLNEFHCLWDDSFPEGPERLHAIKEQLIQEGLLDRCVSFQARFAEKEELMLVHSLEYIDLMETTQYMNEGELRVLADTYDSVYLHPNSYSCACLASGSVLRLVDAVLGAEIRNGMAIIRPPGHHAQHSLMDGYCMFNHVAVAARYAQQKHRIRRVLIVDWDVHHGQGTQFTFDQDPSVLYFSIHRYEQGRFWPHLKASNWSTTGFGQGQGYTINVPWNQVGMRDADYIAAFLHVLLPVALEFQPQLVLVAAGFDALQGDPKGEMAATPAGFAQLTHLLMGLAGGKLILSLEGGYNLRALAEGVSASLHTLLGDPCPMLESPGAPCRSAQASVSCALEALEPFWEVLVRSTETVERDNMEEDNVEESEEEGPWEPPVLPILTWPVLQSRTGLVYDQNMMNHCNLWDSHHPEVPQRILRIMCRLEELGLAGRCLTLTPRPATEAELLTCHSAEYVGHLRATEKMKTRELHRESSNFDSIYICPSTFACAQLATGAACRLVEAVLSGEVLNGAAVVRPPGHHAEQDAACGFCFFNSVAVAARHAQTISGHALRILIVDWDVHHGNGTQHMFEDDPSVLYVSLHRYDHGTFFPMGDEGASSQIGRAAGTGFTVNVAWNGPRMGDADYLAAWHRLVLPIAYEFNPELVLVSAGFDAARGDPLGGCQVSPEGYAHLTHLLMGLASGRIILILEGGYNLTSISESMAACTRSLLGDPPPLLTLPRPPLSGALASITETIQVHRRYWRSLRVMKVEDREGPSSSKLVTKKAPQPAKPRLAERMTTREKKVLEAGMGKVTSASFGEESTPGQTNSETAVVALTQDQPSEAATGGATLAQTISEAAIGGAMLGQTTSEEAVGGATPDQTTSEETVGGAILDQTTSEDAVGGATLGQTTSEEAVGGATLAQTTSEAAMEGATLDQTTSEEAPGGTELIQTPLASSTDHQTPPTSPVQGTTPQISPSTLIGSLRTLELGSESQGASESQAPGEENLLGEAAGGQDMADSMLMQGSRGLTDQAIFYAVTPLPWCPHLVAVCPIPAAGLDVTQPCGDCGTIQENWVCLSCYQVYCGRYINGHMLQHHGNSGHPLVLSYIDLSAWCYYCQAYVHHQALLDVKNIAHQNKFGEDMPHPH
Outline: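 HDAC6 was supplied as lysate of HEK cells overexpressing the enzyme. Activity was read with the class I/IIb-specific fluorogenic substrate Boc-Lys-(Ac)-AMC. IC50 is the geometric mean of three experiments.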

[3] = biological target: Muscarinic acetylcholine receptor M3 (Homo sapiens, UniProt P20309); assay: Displacement of [3H]4-DAMP from human recombinant M3 receptor incubated for 1 hr by radiometric scintillation counting analysis
[4] = biological target: Cav1.2 (voltage-dependent L-type calcium channel subunit alpha-1C) (Rattus norvegicus, UniProt P22002); assay: Displacement of [3H]Diltiazem from Cav1.2 in rat brain at 10 uM incubated for 120 mins by radiometric scintillation counting analysis; type: tissue-based; conditions: probe [3H]Diltiazem
Outline: (§2)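 Broad selectivity panel of binding, cellular, functional and enzymatic assays run by a contract lab. Each test was done at a single 10 μM concentration and reported as percent inhibition.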

[5] = biological target: Histone deacetylase 4 (Homo sapiens, UniProt P56524); assay: Inhibition of human recombinant HDAC4 at 10 uM incubated for 30 mins by fluorometry; outline: as §2
[6] = biological target: Muscarinic acetylcholine receptor M4 (Homo sapiens) (UniProt P08173); assay: Displacement of [3H]4-DAMP from human recombinant M4 receptor at 10 uM incubated for 1 hr by radiometric scintillation counting analysis; outline: as §2
[7] = Toxicity in CBAxC57BL/6J mouse assessed as effect on touch escape at 10 to 100 mg/kg, po bid for 14.5 days; type: organism-based; conditions: in vivo, 348 h, dose 10-100 mg/kg, time 14.5 day; outline: as §1
[8] = Toxicity in CBAxC57BL/6J mouse assessed as effect on flat body posture at 10 to 100 mg/kg, po bid for 14.5 days; type: organism-based; conditions: in vivo, 348 h, dose 10-100 mg/kg, time 14.5 day; outline: as §1
[9] = biological target: Sigma non-opioid intracellular receptor 1 (Homo sapiens) (UniProt Q99720); assay: Displacement of [3H](+)-pentazocine from human sigma1 receptor at 10 uM incubated for 120 mins by radiometric scintillation counting analysis; outline: as §2
[10] = biological target: Class 1 histone deacetylase (Homo sapiens, UniProt Q13547+O15379+Q92769+Q9BY41); assay: Inhibition of Class 1 HDAC in human HEK293 cells using H4K12 as substrate by fluorogenic assay; type: cell-based
[11] = biological target: Histone deacetylase 1 (Homo sapiens, UniProt Q13547); assay: Inhibition of HDAC1 (unknown origin) using Ac-Arg-Gly-Lys(Ac) as substrate by fluorogenic assay
[12] = organism: Homo sapiens; assay: Inhibition of sodium channel (unknown origin) at 10 uM; outline: as §2
[13] = In vivo inhibition of Class 1 HDAC in C57BL/6J mouse brain assessed as increase in H4K12 acetylation administered orally via gavage measured after 2 to 4 hrs by dot blot technique; type: organism-based; conditions: po, dose lower 10 mg/kg, time lower 2 hrs, dose upper 100 mg/kg, time upper 4 hrs
Outline: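 Mice received single oral gavage doses of 10, 30 or 100 mg/kg, and brains were sampled from 0.25 to 12 h. Brain compound levels were measured by LC-MS/MS. Dot blots read H4K12 acetylation normalized to histone H4, or pan-acetyl-lysine normalized to tubulin.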

[14] = biological target: Cytochrome P450 2D6 (Homo sapiens, UniProt P10635); assay: Inhibition of CYP2D6 in human liver microsomes using dextromethorphan as substrate incubated for 15 mins by LC-MS/MS analysis; type: ADME
[15] = biological target: Histone deacetylase 5 (Homo sapiens, UniProt Q9UQL6); assay: Inhibition of HDAC5 (unknown origin) using Boc Lys(TFA) as substrate by fluorogenic assay
Outline: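 Biochemical HDAC isoform assay with the artificial fluorogenic substrate Boc-Lys-(TFA)-AMC, which is specific to class IIa enzymes and HDAC8. IC50 taken as the geometric mean of three experiments.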

[16] = Intrinsic Clearance in mouse liver microsomes; type: ADME, Microsome; conditions: read-out: CLH
[17] = Inhibition of Class 2b HDAC in human HEK293 cells using alpha-tubulin as substrate by fluorogenic assay; type: cell-based

Histone deacetylase 4, sequence (P56524 whole entry): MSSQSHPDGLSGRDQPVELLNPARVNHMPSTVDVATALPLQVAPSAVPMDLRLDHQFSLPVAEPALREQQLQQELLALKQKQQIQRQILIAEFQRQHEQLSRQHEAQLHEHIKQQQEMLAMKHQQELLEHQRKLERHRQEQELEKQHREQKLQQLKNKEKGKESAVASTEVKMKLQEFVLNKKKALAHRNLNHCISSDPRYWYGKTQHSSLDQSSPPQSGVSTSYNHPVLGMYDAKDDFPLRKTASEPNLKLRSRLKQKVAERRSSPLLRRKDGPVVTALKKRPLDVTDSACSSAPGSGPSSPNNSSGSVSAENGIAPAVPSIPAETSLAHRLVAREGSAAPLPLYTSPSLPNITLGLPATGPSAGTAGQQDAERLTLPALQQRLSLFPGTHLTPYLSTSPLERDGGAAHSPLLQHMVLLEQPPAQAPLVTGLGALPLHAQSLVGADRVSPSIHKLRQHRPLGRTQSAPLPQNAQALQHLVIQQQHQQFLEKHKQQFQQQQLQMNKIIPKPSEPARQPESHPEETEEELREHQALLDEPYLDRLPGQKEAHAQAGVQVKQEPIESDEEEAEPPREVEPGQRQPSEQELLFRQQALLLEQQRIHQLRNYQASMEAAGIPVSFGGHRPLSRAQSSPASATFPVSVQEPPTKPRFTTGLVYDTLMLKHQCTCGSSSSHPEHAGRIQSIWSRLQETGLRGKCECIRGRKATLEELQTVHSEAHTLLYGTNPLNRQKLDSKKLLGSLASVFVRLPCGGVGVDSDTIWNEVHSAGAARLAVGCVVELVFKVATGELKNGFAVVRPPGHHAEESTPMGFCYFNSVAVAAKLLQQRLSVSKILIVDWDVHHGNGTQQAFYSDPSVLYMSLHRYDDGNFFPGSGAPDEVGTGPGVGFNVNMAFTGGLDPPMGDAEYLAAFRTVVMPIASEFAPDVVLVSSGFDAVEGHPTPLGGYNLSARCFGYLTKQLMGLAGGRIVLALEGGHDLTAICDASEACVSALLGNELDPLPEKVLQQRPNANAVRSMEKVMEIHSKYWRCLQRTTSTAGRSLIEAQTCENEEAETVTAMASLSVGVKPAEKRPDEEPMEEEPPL
Sigma non-opioid intracellular receptor 1 (Homo sapiens), sequence (Q99720 whole entry): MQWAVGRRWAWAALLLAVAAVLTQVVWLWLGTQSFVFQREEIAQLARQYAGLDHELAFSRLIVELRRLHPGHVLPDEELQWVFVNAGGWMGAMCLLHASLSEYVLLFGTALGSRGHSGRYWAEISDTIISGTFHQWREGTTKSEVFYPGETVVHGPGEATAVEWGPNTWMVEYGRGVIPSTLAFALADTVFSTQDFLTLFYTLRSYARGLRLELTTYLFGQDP
Muscarinic acetylcholine receptor M4 (Homo sapiens), sequence (P08173 whole entry): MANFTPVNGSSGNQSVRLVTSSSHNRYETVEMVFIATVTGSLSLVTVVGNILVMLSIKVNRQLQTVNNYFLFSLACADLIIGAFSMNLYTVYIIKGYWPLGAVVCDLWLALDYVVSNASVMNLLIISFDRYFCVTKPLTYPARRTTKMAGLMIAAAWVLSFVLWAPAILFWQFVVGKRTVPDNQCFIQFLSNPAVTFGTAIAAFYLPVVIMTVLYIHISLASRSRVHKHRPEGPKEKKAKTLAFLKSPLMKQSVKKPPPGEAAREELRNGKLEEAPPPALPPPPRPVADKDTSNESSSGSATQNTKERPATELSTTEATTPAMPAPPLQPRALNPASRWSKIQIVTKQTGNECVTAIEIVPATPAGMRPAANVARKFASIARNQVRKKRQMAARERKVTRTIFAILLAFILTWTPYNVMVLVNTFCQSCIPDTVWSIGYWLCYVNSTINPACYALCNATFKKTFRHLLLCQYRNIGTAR
Histone deacetylase 1, sequence (Q13547 whole entry): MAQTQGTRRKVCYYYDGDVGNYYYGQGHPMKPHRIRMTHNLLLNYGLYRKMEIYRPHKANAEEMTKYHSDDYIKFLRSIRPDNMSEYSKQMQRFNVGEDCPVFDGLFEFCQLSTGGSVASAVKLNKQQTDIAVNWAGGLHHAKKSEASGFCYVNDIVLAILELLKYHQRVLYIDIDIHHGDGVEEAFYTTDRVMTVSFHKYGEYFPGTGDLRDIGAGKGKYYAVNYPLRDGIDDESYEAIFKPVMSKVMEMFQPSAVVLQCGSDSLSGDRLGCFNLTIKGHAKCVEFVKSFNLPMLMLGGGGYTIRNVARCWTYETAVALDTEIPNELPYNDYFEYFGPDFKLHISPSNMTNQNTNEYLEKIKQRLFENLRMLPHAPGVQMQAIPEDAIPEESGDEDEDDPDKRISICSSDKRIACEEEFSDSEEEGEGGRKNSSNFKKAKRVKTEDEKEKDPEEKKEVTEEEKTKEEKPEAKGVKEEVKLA
Cav1.2 (voltage-dependent L-type calcium channel subunit alpha-1C), sequence (P22002 whole entry): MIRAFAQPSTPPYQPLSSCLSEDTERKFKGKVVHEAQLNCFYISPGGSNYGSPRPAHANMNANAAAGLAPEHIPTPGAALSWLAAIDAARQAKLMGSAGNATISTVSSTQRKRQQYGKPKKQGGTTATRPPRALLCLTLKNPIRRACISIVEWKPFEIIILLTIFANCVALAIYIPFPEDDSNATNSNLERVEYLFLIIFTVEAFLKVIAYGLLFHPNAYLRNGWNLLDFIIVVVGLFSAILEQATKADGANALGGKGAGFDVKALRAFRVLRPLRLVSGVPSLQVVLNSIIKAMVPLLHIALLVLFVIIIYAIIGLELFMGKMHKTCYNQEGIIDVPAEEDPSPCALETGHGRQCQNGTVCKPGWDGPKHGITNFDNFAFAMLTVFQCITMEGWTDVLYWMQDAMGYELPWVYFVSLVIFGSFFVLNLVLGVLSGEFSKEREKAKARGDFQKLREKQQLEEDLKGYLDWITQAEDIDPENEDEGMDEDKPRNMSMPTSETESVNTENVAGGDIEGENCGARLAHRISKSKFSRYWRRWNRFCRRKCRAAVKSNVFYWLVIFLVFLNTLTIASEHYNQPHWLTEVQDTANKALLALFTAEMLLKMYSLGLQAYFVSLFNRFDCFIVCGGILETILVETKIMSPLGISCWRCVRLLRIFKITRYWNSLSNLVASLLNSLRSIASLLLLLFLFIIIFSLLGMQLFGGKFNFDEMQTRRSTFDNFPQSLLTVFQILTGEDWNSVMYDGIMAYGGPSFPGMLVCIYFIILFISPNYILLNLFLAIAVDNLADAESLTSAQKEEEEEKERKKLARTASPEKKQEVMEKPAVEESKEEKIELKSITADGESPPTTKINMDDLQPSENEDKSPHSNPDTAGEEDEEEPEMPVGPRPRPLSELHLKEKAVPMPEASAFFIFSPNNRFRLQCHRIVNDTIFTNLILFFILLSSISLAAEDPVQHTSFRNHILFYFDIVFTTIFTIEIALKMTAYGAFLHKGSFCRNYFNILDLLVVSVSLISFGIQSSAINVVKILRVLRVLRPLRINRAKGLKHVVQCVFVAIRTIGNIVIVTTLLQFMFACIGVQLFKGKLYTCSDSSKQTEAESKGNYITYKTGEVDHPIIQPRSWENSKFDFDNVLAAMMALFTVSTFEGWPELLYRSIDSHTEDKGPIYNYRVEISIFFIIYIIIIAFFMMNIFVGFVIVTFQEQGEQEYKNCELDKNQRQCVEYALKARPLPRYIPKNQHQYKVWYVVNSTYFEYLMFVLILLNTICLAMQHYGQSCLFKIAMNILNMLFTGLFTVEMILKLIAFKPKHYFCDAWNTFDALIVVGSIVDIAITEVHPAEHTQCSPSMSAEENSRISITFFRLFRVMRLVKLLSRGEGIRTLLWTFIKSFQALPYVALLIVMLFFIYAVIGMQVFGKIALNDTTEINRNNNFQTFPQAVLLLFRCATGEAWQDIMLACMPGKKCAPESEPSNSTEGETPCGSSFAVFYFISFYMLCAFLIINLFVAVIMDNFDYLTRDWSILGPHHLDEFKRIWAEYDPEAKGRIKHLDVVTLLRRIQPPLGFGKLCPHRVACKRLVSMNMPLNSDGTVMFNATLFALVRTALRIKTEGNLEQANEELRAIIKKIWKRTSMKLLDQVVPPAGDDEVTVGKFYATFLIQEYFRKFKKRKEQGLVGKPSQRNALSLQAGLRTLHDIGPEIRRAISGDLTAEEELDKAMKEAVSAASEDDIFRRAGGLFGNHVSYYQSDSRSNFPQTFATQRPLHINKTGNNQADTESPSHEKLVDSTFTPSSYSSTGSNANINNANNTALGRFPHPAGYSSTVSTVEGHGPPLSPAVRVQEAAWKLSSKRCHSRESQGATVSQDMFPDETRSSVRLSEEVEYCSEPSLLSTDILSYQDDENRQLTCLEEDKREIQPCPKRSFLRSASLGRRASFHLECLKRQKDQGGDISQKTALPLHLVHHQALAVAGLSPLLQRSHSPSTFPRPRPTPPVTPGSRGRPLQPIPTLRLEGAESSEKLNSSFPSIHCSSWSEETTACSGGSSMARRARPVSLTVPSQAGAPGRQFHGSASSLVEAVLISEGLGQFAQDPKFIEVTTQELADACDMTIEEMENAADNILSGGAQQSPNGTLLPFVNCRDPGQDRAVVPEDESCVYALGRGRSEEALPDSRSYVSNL
Muscarinic acetylcholine receptor M3, sequence (P20309 whole entry): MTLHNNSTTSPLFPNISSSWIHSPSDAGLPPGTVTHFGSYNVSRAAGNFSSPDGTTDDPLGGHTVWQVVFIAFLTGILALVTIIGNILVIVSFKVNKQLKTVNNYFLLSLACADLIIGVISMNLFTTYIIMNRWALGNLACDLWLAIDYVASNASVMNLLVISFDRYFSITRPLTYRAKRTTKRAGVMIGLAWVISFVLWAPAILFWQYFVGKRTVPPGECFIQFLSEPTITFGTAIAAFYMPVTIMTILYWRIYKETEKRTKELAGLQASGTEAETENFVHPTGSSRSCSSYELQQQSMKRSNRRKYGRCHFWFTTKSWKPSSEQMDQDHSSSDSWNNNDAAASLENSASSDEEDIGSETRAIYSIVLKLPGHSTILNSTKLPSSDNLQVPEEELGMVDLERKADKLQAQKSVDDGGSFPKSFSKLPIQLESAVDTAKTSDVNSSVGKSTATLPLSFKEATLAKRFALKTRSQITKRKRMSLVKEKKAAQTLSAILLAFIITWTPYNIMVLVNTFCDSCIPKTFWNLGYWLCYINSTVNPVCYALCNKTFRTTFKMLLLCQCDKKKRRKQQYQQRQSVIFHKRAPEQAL

SMILES: C[C@H](CN1CCC[C@@H]1C)NC(=O)c1ccc(-c2noc(C(F)(F)F)n2)cc1
- Activity [1]: Non-Toxic
- IC50 [2]: 22 µM
- Kd [3]: > 5 µM
- inhibition at 2 h, 10 µM [4]: > 50%
- inhibition [5]: > 80%
- inhibition [6]: > 80%
- Activity [7]: Non-Toxic
- Activity [8]: Non-Toxic
- inhibition [9]: > 50%
- IC50 [10]: 9.9 µM
- IC50 [11]: 17 µM
- inhibition [12]: > 50%
- Activity [13]: Toxic
- IC50 [14]: > 50 µM
- IC50 [15]: 0.02 µM
- CLint scaled [16]: 86 mL/min/kg
- IC50 [17]: > 29 µM
